Data reported in the EternaBench riboswitch data.

System: MS2 coat protein
Test: apparent Kd, MS2 coat protein; higher = weaker binding; RNA-MaP array; tryptophan 2.4 mM where present
How it was run: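 Stalled E. coli RNA polymerase transcribed the designs on Illumina sequencing-chip clusters. SNAP-549-labelled MS2 coat protein was titrated from 0.7 or 1.5 nM, doubling to 3 µM, without and then with constant ligand, in 100 mM Tris-HCl pH 7.5, 80 mM KCl, 4 mM MgCl2, BSA, DTT, yeast tRNA and Tween-20. Per-cluster binding curves were fitted to green signal normalised to red-channel RNA signal and control-cluster median Fmax. The apparent Kd is the median of the filtered fits.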

[1] = designed as: OFF switch for tryptophan, no ligand
[2] = ligand present: tryptophan, designed as: OFF switch for tryptophan
[3] = designed as: ON switch for tryptophan, no ligand
[4] = ligand present: tryptophan, designed as: ON switch for tryptophan

AUAAUAUAGACGGCCGCCACUAUAAACAUGAGGAACAUGAGGAUCACCCAUGUAUGAGGAUCACCUAGGACCGGGUCAUAUAUUA
apparent Kd [1]: 55.8 nM
apparent Kd [2]: 42 nM

UUACCGUAAGGUAUACCGGUCCACAAUAAUCGAGGACCGGUACGGCCGCCACUCGAUGUGUGAUCACAUGAGGAUCACCCAUGUA
apparent Kd [3]: 265 nM
apparent Kd [4]: 379 nM

UAAUGCAUGACGGCCGCCACUAGAACAUGAGGAUCACCCAUGUACGGCGGCCGUCAUGGGUGGACUAGGACCGGGUCAUGCAUAU
apparent Kd [1]: 9.23 nM
apparent Kd [2]: 10.5 nM

UGUCAGCGAAAGUUGACAUGUCUUACCGGUCGAGGACCGGUACGGCCGCCACUCGAUCUCUCGCACAUGAGGAUCACCCAUGUUG
apparent Kd [3]: 21.4 nM
apparent Kd [4]: 15.1 nM

GGGUACAUCGCGGCCGCCACUUAUGUAAAUACAUGAGGAUCACCCAUGUCGAUGGAGACAUCGGAGAGGACCGGGUGAUGUACCG
apparent Kd [3]: 36.1 nM
apparent Kd [4]: 35.9 nM

AAUUAUCAGUCGGCCGCCACUGACACAUGAGGAUCACCCAUGUAACUUGGGAUAAAUUUAAUAAACAGGACCGGGACAAAGGCUA
apparent Kd [1]: 58.8 nM
apparent Kd [2]: 49.7 nM

CUCAUCCACGCGGCCGCCACUAUAUUGUGGUGCGAAUGUGUCGUAAUACAUGAGGAUCACCCAUGUAGGACCGGGCGUGGAUGAG
apparent Kd [1]: 12.6 nM
apparent Kd [2]: 54.8 nM
